From ChEMBL document CHEMBL1135973, “Synthesis and structure-activity relationships of 6,7-benzomorphan derivatives as use-dependent sodium channel blockers for the treatment of stroke” (J Med Chem, 2002)
pKi: −log10 of the molar value.

Columns and labels:
Mus musculus [1] = species: Mus musculus; test: Ability to block convulsions in the maximal electroshock test(MES) in mice; format: functional; settings: read-out: ID50 (the source's name)
Outline: (§1)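 Male OF1 mice, groups of 10, given several doses sc; electroshock 20 mA/50 Hz/200 ms through eye electrodes 15 min after injection. Score is the percentage of animals free of tonic convulsions. ID50 for inhibition of tonic seizures obtained by log-probit analysis over three to four doses.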

[2] = target: T1, Sodium channel alpha subunits; brain (Types I, II, III) (Rattus norvegicus, UniProt P04775+P04774+P08104); test: Inhibitory effect against veratridine-induced glutamate release from rat brain slices; format: functional
Outline: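 Cross-chopped 0.2 mm slices of Chbb:Thom rat cortex or striatum preincubated 45 min at 37 °C in oxygenated Krebs–Henseleit buffer pH 7.4 with glucose, EDTA and ascorbate. Then 15 min with or without 3 μM veratridine, drug present throughout. After centrifugation, supernatant glutamate measured by HPLC with fluorimetric detection; protein by Coomassie.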

[3] = target: T1, Sodium channel alpha subunits; brain (Types I, II, III); test: Displacement of [3H]BTX from sodium channel of rat cerebral cortex synaptosomes; format: subcellular
Outline: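 Synaptosomal membranes from rat cerebral cortex incubated 1 h at 37 °C with 1 nmol/L [3H]BTX-B in choline Cl/HEPES-Tris buffer pH 7.4 containing glucose, KCl and MgSO4, plus scorpion venom. Nonspecific binding defined with 100 μmol/L aconitine. Stopped by vacuum filtration through glass fiber and two buffer washes.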

Mus musculus [4] = species: Mus musculus; test: Percent of mice that did not develop tonic convulsion in the maximal electroshock test (MES); format: functional; outline: as §1
[5] = target: T2, Voltage-gated L-type calcium channel (Rattus norvegicus, UniProt P22002+Q02485+P27732); test: Displacement of verapamil from L-type calcium channel binding site; format: protein assay
[6] = target: T2, Voltage-gated L-type calcium channel; test: Displacement of diltiazem from L-type calcium channel binding site; format: protein assay
Mus musculus [7] = species: Mus musculus; test: Ability to block convulsions in the maximal electroshock test (MES) in mice; format: functional; outline: as §1
[8] = target: T1, Sodium channel alpha subunits; brain (Types I, II, III); test: Displacement of [3H]-TTX from sodium channel of rat cerebral cortex synaptosomes; format: subcellular
[9] = target: T2, Voltage-gated L-type calcium channel; test: Displacement of DHP from L-type calcium channel binding site; format: protein assay
[10] = target: T3, Sodium channel alpha subunits; brain (Types I, II, III) (Rattus norvegicus) (UniProt P04775+P04774+P08104); test: Percent inhibition of [3H]BTX displacement at 10000 nmol/L; format: protein assay
[11] = target: T3, Sodium channel alpha subunits; brain (Types I, II, III) (Rattus norvegicus); test: Percent inhibition of veratridine-induced glutamate release in rat brain slices at 10000 nmol/L; format: functional, tissue-based
[12] = target: T2, Voltage-gated L-type calcium channel; test: Displacement of dihydropyridine (DHP) from the L-type calcium channel binding site; format: protein assay
[13] = read-out: ID50 (the source's name)

T3 sequence (P04775 whole entry, looked up, other chains not shown): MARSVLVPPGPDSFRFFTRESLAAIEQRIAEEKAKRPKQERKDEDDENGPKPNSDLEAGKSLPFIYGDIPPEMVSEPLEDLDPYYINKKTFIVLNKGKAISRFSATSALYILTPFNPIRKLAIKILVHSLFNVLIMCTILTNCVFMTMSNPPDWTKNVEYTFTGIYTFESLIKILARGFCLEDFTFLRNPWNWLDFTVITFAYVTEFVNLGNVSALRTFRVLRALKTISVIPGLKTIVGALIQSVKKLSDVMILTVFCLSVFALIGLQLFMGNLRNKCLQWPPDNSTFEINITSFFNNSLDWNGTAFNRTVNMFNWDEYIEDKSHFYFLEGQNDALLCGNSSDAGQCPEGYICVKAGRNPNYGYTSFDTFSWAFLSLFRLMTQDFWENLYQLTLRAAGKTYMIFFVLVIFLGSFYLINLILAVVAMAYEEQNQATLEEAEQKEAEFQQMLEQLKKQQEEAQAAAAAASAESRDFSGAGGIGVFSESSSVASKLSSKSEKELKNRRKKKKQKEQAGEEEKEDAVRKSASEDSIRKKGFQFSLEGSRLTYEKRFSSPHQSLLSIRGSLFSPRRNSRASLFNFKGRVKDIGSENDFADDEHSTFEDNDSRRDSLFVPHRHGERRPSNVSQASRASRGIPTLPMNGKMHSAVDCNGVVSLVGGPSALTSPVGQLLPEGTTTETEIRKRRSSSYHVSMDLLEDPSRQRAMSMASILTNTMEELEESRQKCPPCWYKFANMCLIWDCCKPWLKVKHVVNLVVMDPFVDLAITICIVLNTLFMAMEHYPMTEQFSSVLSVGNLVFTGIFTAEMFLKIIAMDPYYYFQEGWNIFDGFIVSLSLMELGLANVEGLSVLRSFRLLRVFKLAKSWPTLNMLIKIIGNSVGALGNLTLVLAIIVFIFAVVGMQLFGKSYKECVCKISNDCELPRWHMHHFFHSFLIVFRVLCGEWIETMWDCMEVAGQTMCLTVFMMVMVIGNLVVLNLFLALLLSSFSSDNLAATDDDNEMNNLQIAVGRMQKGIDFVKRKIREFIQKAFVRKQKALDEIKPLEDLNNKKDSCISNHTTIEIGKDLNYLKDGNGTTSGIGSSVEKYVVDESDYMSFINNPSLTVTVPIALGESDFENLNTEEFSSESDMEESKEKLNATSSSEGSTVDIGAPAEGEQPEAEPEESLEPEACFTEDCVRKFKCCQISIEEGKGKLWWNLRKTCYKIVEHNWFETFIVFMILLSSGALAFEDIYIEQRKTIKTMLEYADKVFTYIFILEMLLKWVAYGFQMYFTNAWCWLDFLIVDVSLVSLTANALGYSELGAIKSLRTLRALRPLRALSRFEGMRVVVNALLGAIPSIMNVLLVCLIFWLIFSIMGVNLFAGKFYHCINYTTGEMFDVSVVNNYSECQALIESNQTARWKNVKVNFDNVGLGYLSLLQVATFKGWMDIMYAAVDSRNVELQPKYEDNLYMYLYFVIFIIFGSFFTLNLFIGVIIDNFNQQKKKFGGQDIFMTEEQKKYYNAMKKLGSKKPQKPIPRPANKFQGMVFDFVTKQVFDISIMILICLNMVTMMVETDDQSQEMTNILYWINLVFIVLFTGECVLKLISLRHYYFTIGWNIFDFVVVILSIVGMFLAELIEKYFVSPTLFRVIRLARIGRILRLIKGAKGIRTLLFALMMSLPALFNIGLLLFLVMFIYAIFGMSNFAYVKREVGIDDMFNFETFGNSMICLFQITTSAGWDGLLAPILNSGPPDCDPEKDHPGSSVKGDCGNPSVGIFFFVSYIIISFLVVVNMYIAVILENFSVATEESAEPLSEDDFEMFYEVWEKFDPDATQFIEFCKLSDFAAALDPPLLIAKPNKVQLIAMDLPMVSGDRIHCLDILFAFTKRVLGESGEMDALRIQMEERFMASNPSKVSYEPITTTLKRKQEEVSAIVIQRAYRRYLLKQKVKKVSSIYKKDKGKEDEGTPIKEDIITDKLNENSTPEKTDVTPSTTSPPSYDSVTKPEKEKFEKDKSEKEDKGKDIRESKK
T3 sequence (P08104 whole entry, looked up, other chains not shown): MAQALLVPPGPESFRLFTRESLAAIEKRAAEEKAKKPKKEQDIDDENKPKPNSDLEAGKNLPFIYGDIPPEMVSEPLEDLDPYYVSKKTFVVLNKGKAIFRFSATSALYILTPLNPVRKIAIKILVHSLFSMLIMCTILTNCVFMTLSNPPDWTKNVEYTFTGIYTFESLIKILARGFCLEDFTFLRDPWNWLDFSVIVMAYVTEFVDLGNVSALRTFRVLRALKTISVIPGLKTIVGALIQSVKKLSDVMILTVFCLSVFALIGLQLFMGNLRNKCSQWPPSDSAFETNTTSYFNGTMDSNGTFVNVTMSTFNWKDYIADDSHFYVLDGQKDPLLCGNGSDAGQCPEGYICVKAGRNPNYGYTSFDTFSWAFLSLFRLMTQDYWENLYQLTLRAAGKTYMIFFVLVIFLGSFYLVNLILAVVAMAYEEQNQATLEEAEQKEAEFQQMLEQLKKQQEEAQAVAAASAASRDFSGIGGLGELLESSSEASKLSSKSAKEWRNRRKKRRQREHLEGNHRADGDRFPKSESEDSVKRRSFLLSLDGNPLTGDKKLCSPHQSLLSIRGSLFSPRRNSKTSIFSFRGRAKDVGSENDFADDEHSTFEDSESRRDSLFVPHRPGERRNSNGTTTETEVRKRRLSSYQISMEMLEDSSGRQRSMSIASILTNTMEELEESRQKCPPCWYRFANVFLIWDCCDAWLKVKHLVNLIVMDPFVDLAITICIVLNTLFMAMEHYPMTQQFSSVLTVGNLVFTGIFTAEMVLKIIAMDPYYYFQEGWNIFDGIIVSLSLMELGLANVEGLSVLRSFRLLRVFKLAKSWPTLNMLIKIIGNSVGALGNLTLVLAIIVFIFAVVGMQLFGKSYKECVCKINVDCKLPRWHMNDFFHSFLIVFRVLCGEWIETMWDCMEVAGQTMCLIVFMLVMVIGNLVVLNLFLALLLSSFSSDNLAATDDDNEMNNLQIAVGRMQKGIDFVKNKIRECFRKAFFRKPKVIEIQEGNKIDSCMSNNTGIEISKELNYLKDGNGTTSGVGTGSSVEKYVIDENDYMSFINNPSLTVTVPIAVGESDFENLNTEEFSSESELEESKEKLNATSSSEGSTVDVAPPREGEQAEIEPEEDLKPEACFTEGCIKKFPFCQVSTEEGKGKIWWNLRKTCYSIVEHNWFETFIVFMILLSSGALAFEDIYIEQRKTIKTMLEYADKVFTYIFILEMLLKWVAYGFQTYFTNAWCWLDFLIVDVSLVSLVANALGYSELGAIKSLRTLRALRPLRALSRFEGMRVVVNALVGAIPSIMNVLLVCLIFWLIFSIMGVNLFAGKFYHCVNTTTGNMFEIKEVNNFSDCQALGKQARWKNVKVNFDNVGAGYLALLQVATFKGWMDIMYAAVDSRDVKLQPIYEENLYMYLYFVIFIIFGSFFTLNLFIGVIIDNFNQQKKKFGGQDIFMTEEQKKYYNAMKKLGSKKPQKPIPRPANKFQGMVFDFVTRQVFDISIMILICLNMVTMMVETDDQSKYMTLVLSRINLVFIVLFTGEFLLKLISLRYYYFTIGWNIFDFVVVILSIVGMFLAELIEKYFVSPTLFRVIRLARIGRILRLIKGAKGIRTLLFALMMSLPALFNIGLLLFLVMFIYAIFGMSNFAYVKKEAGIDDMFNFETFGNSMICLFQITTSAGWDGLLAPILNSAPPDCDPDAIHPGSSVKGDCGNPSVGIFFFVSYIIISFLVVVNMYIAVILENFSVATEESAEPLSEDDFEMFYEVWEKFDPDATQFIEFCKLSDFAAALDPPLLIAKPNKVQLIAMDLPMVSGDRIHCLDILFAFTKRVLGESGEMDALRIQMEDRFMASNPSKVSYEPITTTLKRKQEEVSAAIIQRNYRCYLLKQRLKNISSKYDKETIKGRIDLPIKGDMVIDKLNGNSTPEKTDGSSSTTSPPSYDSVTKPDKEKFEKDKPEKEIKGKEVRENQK

Row | Compound | IC50 [2] | pKi [3] | ED50 (Mus musculus [7]; [13]) [mg/kg] | other results
1 | C[C@H](CN1CCC2(C)c3cccc(O)c3C[C@@H]1C2(C)C)OCC1CCCCC1 | 1481 nmol/L | 6.62 |  | ED50 (Mus musculus [1]): > 30 mg/kg; Mice (Mus musculus [4]): 0%
2 | C[C@@H](CN1CCC2(C)c3cccc(O)c3C[C@@H]1C2(C)C)OCc1ccccc1 | 322 nmol/L | 7.37 | 6.1 | Ki [5]: 449 nM l-1; Ki [6]: 660 nM l-1; Ki [8]: > 10000 nM l-1; Ki [9]: > 10000 nM l-1
3 | CO[C@H](C)CN1CCC2(C)c3cccc(O)c3C[C@H]1C2(C)C | > 10000 nmol/L | 5.00 |  | inhibition [10]: 48%; inhibition [11]: 42%
4 | CC1[C@H]2Cc3c(O)cccc3C1(C)CCN2C[C@@H](C)OCc1ccccc1 (stereo partly specified) | 452 nmol/L | 6.82 | 3.1 | 
5 | COC(C)CN1CCC2(C)c3cc(O)ccc3C[C@@H]1C2(C)C (stereo partly specified) | > 10000 nmol/L | 5.22 |  | ED50 (Mus musculus [7]): 0.1 mg/kg; inhibition [11]: 29%
6 | C[C@@H](CN1CCC2(C)c3ccc(O)cc3C[C@H]1C2(C)C)Oc1ccccc1 | 6464 nmol/L | 5.82 | > 100 | Animals (Mus musculus [4]): 0%
7 | COC(C)CN1CCC2(C)c3ccc(O)cc3C[C@@H]1C2(C)C (stereo partly specified) | > 10000 nmol/L | < 5.00 |  | ED50 (Mus musculus [7]): 0.7 mg/kg; inhibition [10]: 45%; inhibition [11]: 21%
8 | CC1[C@H]2Cc3c(O)cccc3C1(C)CCN2C[C@H](C)OCc1ccccc1 (stereo partly specified) | 134 nmol/L | 7.27 | 2.4 | 
9 | Cc1cccc(C)c1OCC(C)N (stereo unspecified) [MEXILETINE] | 47000 nmol/L | 4.64 |  | 
10 | Cc1ccc(-c2nc(CN3CCN(C(c4ccccc4)c4ccccc4)CC3)c(C)[nH]2)cc1 [LIFARIZINE] | 494 nmol/L | 6.59 |  | 
11 | CO[C@@H](C)CN1CCC2(C)c3cccc(O)c3C[C@H]1C2(C)C | > 10000 nmol/L | 5.00 |  | inhibition [10]: 52%; inhibition [11]: 25%
12 | C[C@@H](CN1CCC2(C)c3ccc(O)cc3C[C@@H]1C2(C)C)Oc1ccccc1 | 5799 nmol/L | 6.83 | > 30 | Animals (Mus musculus [4]): 0%
13 | C[C@@H](CN1CCC2(C)c3cccc(O)c3C[C@H]1C2(C)C)OCc1ccccc1 | 1289 nmol/L | 5.88 | > 100 | Mice (Mus musculus [4]): 40%
14 | C[C@H](CN1CCC2(C)c3cccc(O)c3C[C@H]1C2(C)C)OCc1ccccc1 | 3772 nmol/L | 5.83 | > 100 | Mice (Mus musculus [4]): 40%
15 | C[C@@H](CN1CCC2(C)c3ccc(O)cc3C[C@H]1C2(C)C)OCc1ccccc1 | 4516 nmol/L | 5.73 | > 100 | Mice (Mus musculus [4]): 30%
16 | CO[C@@H](C)CN1CCC2(C)c3ccccc3C[C@@H]1C2(C)C | ~ 10000 nmol/l | 5.33 |  | inhibition [11]: 52%

Row | Compound | IC50 [2] | pKi [3] | ED50 (Mus musculus [7]; [13]) [mg/kg] | other results
17 | C[C@H](CN1CCC2(C)c3ccc(O)cc3C[C@H]1C2(C)C)Oc1ccccc1 | 6340 nmol/L | 6.06 |  | 
18 | C[C@H](CN1CCC2(C)c3ccc(O)cc3C[C@@H]1C2(C)C)Oc1ccccc1 | 6024 nmol/L | 6.18 |  | 
19 | C[C@@H](CN1CCC2(C)c3cccc(O)c3C[C@@H]1C2(C)C)OCC1CCCCC1 | 975 nmol/L | 6.68 | > 30 | Mice (Mus musculus [4]): 0%
20 | CN(c1nc2ccccc2s1)C1CCN(C[C@H](O)COc2ccc(F)c(F)c2)CC1 [LUBELUZOLE] |  | 6.69 |  | 
21 | C[C@H](CN1CCC2(C)c3cccc(O)c3C[C@@H]1C2(C)C)OCc1ccccc1 | 922 nmol/L | 6.94 | 9.4 | Ki [5]: 500 nM l-1; Ki [6]: 391 nM l-1; Ki [8]: > 10000 nM l-1; Ki [9]: > 10000 nM l-1
22 | CC(CN1CCC2(C)C[C@@H]1Cc1c(O)cccc12)OCc1ccccc1 (stereo partly specified) | 255 nmol/L | 7.33 | 2.2 | 
23 | C[C@H](CN1CCC2(C)c3ccc(O)cc3C[C@H]1C2(C)C)OCc1ccccc1 | 2676 nmol/L | 5.91 | > 100 | Mice (Mus musculus [4]): 30%
24 | COc1ccc2c(c1)[C@]13CCCC[C@@H]1[C@H](C2)N(C)CC3 [DEXTROMETHORPHAN] | > 10000 nmol/L | 5.32 |  | inhibition [11]: 5%
25 | CO[C@@H](C)CN1CCC2(C)c3cccc(O)c3C[C@@H]1C2(C)C | 3190 nmol/L | 6.11 |  | ED50 (Mus musculus [7]): 1 mg/kg
26 | C[C@H](CN1CCC2(C)c3ccc(O)cc3C[C@@H]1C2(C)C)OCc1ccccc1 | 3177 nmol/L | 6.42 | 35.3 | 
27 | C[C@@H](CN1CCC2(C)c3ccc(O)cc3C[C@@H]1C2(C)C)OCc1ccccc1 | 2300 nmol/L | 6.51 | 10.1 | 
28 | CC12CCN(CCOCc3ccccc3)[C@H](Cc3c(O)cccc31)C2(C)C | 379 nmol/L | 7.70 | 2.1 | Ki [12]: > 10000 nM l-1; Ki [5]: 60 nM l-1; Ki [6]: 217 nM l-1; Ki [8]: > 10000 nM l-1
29 | CO[C@H](C)CN1CCC2(C)c3cccc(O)c3C[C@@H]1C2(C)C | 4153 nmol/L | 5.48 |  | ED50 (Mus musculus [7]): 0.8 mg/kg
30 | COC(C)CN1CCC2(C)c3c(O)cccc3C[C@@H]1C2(C)C (stereo partly specified) | > 10000 nmol/L | 5.05 |  | inhibition [11]: 23%
31 | CC12CCN(CCc3ccccc3)[C@@H](Cc3cc(O)ccc31)C2(C)C | 5029 nmol/L | 5.89 |  | 
